In PMC3865530 (Current pharmaceutical design, 2012):

Legend:
Assay type in all cases: binding
AATT duplex sequence = test: UV-thermal melting with AT-rich hairpin duplex DNA; settings: ligand:DNA ratio 2:1; 80 mM KCl; Tm of free AATT 69 °C
[1] = system: Tel24 human telomeric quadruplex DNA; test: UV-thermal melting with telomeric quadruplex DNA; settings: ligand:DNA ratio 4:1; 80 mM KCl; Tm of free Tel24 67 °C
(CG)4 duplex sequence = test: UV-thermal melting with GC-rich hairpin duplex DNA; settings: ligand:DNA ratio 2:1; 80 mM KCl; Tm of free (CG)4 63 °C
Summary of the method: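 Duplex melted in 10 mM K₂HPO₄, 80 mM KCl, 3 mM EDTA, pH 7.3, at 2–3 µM single-strand, in 1 cm quartz cuvettes. Ligand was titrated from stock to compound:DNA ratios up to 4:1. Absorbance at 260 nm was followed while heating at 0.5 °C/min. ΔTm was taken at 2:1, reproducible within ±1 °C.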

Row | Compound | ∆Tm of AATT duplex (AATT duplex sequence) | ∆Tm of Tel24 quadruplex [1] | ∆Tm of (CG)4 duplex ((CG)4 duplex sequence)
1 | Cn1cc(NC(=O)c2cc(NC(=O)c3cc(NC=O)cn3C)cn2C)cc1C(=O)NCCC(=N)N [Distamycin] | strong binder | did not show any significant increase | 
2 | COS(=O)(=O)[O-].Cc1cc2c3c([n+](C)c4ccc(F)cc4c3c1)-c1cc(F)ccc1N2C [RHPS4, 3,11-difluoro-6,8,13-trimethyl-8H-quino[4,3,2-kl] acridinium methosulfate] | very little affinity | very similar melting values as DB832 | very little affinity
